Calls of active or inactive are those of the source. The calls are words filed in the database; no cut-off is given here.
What was measured:
[1] = Growth inhibition of human HT1080 cells after 72 hrs by MTT assay; assay type: functional, cell-based; conditions: HT-1080, 72 h
How it was run: (§1)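 Cells grown in RPMI-1640 with 10% FBS, penicillin/streptomycin, 37 °C, 5% CO2; seeded 1-3 × 10^4/well, treated 24 h later in triplicate wells for 72 h. MTT (5 mg/mL) added in fresh medium for 4 h, formazan dissolved in DMSO, OD490 read; IC50 = concentration reducing absorbance by 50% versus vehicle-treated wells; triplicate experiments.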

[2] = Growth inhibition of human SGC7901 cells after 72 hrs by MTT assay; assay type: functional, cell-based; conditions: SGC-7901, 72 h; how it was run: as §1
A549 = assay: Growth inhibition of human A549 cells after 72 hrs by MTT assay; assay type: functional, cell-based; conditions: A549, 72 h; how it was run: as §1
Tubulin = Tubulin (Bos taurus, UniProt Q6B856+Q862L2+Q862F3); assay: (§2) Inhibition of bovine brain tubulin polymerization incubated for 90 mins by fluorescence-based assay
How it was run: (§3)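 Fluorescence kit assay with purified bovine tubulin resuspended in ice-cold G-PEM (80 mM PIPES, 2 mM MgCl2, 0.5 mM EGTA, 1 mM GTP, 20% glycerol) and added to drug or DMSO vehicle. Reaction started by warming from 4 °C to 37 °C.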

Tubulin (Bos taurus) = Tubulin (Bos taurus) (UniProt Q6B856+Q862L2+Q862F3); assay: as §2; how it was run: as §3
Tubulin (Homo sapiens) [3] = biological target: T1, Tubulin (Homo sapiens) (UniProt P68371+Q9H4B7+P0DPH7+P68366+Q13509+Q71U36+P04350+Q3ZCM7+P07437+P68363+Q9BQE3+Q6PEY2+Q13885+Q9BVA1+Q9BUF5); assay: Induction of distortions in tubulin assembly in human HT1080 cells assessed as abnormal mitotic spindle formation at 2 fold IC50 level incubated for 48 hrs by immunofluorescence staining based fluorescence microscopy; assay type: cell-based; conditions: HT-1080
How it was run: (§4)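 Fixed in 4% formaldehyde/PBS 30 min at -20 °C, permeabilised with 0.1% Triton X-100, blocked in 5% BSA. Stained with α-tubulin primary (1:100, overnight 4 °C) and FITC anti-mouse secondary (1:1000, 3 h 37 °C), DAPI nuclei; fluorescence microscopy.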

Tubulin (Homo sapiens) [4] = biological target: T1, Tubulin (Homo sapiens); assay: Induction of distortions in tubulin assembly in human SGC7901 cells assessed as abnormal mitotic spindle formation at 2 fold IC50 level incubated for 48 hrs by immunofluorescence staining based fluorescence microscopy; assay type: cell-based; conditions: SGC-7901; how it was run: as §4

| SMILES | IC50 [1] [µM] | IC50 [2] [µM] | IC50 (A549) [µM] | IC50 (Tubulin) [µM] | inhibition (Tubulin (Bos taurus)) | Activity (Tubulin (Homo sapiens) [3]) | Activity (Tubulin (Homo sapiens) [4]) |
| --- | --- | --- | --- | --- | --- | --- | --- |
| COC(=O)Nc1nc2cc(Sc3c(C)[nH]c4ccc(Cl)cc34)ccc2[nH]1 | 4.13 | 3.38 | 7.33 | – | – | – | – |
| COC(=O)Nc1nc2cc([S+]([O-])c3c(C)[nH]c4ccccc34)ccc2[nH]1 (stereo not drawn) | 9.85 | 9.93 | 7.98 | – | – | – | – |
| COC(=O)Nc1nc2cc(Sc3c[nH]c4ccc(Br)cc34)ccc2[nH]1 | 1.33 | 2.12 | 1.19 | 8.2 | Dose-dependent effect | – | – |
| COC(=O)Nc1nc2cc(C(=O)c3cccs3)ccc2[nH]1 [NOCODAZOLE] | 0.14 | 0.08 | 0.12 | – | – | Active | Active |
| COC(=O)Nc1nc2cc(S(=O)(=O)c3c(C)[nH]c4ccc(F)cc34)ccc2[nH]1 | > 10 | 4.18 | 9.08 | – | – | – | – |
| COC(=O)Nc1nc2cc(S(=O)(=O)c3c[nH]c4ccc(Br)cc34)ccc2[nH]1 | 3.18 | 7.44 | 7.42 | – | – | – | – |
| COC(=O)Nc1nc2cc([S+]([O-])c3c[nH]c4ccc(Br)cc34)ccc2[nH]1 (stereo not drawn) | > 10 | 5.19 | > 10 | – | – | – | – |
| COC(=O)Nc1nc2cc(S(=O)(=O)c3c(C)[nH]c4ccccc34)ccc2[nH]1 | > 10 | > 10 | > 10 | – | – | – | – |
| COC(=O)Nc1nc2cc([Se]c3c[nH]c4ccc(C#N)cc34)ccc2[nH]1 | 0.95 | 1.11 | 5.07 | – | – | – | – |
| COC(=O)Nc1nc2cc([Se]c3c(C)[nH]c4ccccc34)ccc2[nH]1 | 0.27 | 0.23 | 3.83 | – | – | – | – |
| COC(=O)Nc1nc2cc([Se]c3c[nH]c4ccc(Br)cc34)ccc2[nH]1 | 2.75 | 2.15 | 2.21 | – | – | – | – |
| COC(=O)Nc1nc2cc([S+]([O-])c3c(C)[nH]c4ccc(Cl)cc34)ccc2[nH]1 (stereo not drawn) | > 10 | > 10 | > 10 | – | – | – | – |
| COC(=O)Nc1nc2cc([S+]([O-])c3c[nH]c4ccccc34)ccc2[nH]1 (stereo not drawn) | 5.24 | 3.96 | 6.23 | – | – | – | – |
| COC(=O)Nc1nc2cc([S+]([O-])c3c[nH]c4ccc(C#N)cc34)ccc2[nH]1 (stereo not drawn) | 9.43 | > 10 | > 10 | – | – | – | – |
| COC(=O)Nc1nc2cc([S+]([O-])c3c(C)[nH]c4ccc(F)cc34)ccc2[nH]1 (stereo not drawn) | > 10 | 3.51 | 3.27 | – | – | – | – |
| COC(=O)Nc1nc2cc(Sc3c(C)[nH]c4ccccc34)ccc2[nH]1 | 0.97 | 0.51 | 0.83 | – | – | – | – |
| COC(=O)Nc1nc2cc(S(=O)(=O)c3c[nH]c4ccc(C#N)cc34)ccc2[nH]1 | > 10 | > 10 | > 10 | – | – | – | – |
| COC(=O)Nc1nc2cc(Sc3c(C)[nH]c4ccc(F)cc34)ccc2[nH]1 | 3.27 | 1.2 | 2.52 | – | – | – | – |
| COC(=O)Nc1nc2cc([Se]c3c[nH]c4ccccc34)ccc2[nH]1 | 0.13 | 0.098 | 0.15 | 3.6 | Dose-dependent effect | Active | Active |
| COC(=O)Nc1nc2cc([Se]c3c(C)[nH]c4ccc(F)cc34)ccc2[nH]1 | 1.69 | 1.12 | 1.15 | – | – | – | – |
| COC(=O)Nc1nc2cc(Sc3c[nH]c4ccc(C#N)cc34)ccc2[nH]1 | 0.62 | 0.12 | 5.14 | – | – | – | – |
| COC(=O)Nc1nc2cc(Sc3c[nH]c4ccccc34)ccc2[nH]1 | 0.88 | 2.62 | 0.39 | – | – | – | – |
| COC(=O)Nc1nc2cc(S(=O)(=O)c3c[nH]c4ccccc34)ccc2[nH]1 | 2.01 | 1.26 | 4.21 | – | – | – | – |
| COC(=O)Nc1nc2cc(S(=O)(=O)c3c(C)[nH]c4ccc(Cl)cc34)ccc2[nH]1 | > 10 | > 10 | > 10 | – | – | – | – |
| COC(=O)Nc1nc2cc([Se]c3c(C)[nH]c4ccc(Cl)cc34)ccc2[nH]1 | > 10 | > 10 | 2.98 | – | – | – | – |

From ChEMBL document CHEMBL3351665, “Synthesis and evaluation of benzimidazole carbamates bearing indole moieties for antiproliferative and antitubulin activities” (Eur J Med Chem, 2014)
